The values below come from ChEMBL document CHEMBL4616671, “Identification of N-Phenyl-7H-pyrrolo[2,3-d]pyrimidin-4-amine Derivatives as Novel, Potent, and Selective NF-κB Inducing Kinase (NIK) Inhibitors for the Treatment of Psoriasis” (J Med Chem, 2020).

Test [1] has as its target Mitogen-activated protein kinase kinase kinase 14 (Homo sapiens, UniProt Q99558). Description: Inhibition of NIK in human BEAS2B cells assessed as reduction in LPS-induced IL-6 level preincubated for 8 hrs followed by LPS stimulation and measured after 24 hrs by ELISA. It counts as cell-based. The method, boiled down:
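BEAS-2B cells were grown in DMEM with 10% FBS, seeded at 5000 cells/well, and cultured 24 h at 37 °C in 5% CO2. Compounds were given at 7 concentrations from 10 μM to 0.014 μM (3 replicate wells), with dexamethasone as positive control. After 8 h, LPS (20 μg/mL solution) was added for 24 h. Supernatant IL-6 was read by human IL-6 ELISA; two biological replicates.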
For orientation: In an ELISA, binding on a coated surface is turned into a signal by an enzyme label.

Another test has as its system J774. Description: Antiinflammatory activity in mouse J774 cells assessed as reduction in LPS-induced IL-1 beta mRNA level by SYBR green dye-based quantitative PCR analysis. It counts as functional, cell-based. An outline of the steps: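 LPS-stimulated J774 macrophages; mRNA quantified by qPCR using 4 µL cDNA plus 16 µL master mix per reaction. Mean ± SD of three biological replicates; significance by two-tailed Student's t-test against the model group.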

For test [2], the target named is Mitogen-activated protein kinase kinase kinase 14 (Mus musculus) (UniProt Q9WUL6). In words: In vivo inhibition of NIK in C57 mouse model of IMQ-induced psoriasis assessed as reduction in NF-kappaB signalling in back skin by measuring decrease in mRNA IL-12 level at 60 to 120 mg/kg, po administered starting from day 3 post IMQ-challenge and measured 2 days post-last dose of IMQ by qPCR analysis. It counts as functional, organism-based. An outline of the steps:
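C57 mice had 5% imiquimod cream applied to the back skin once daily for seven consecutive days. Oral gavage dosing at 60 or 120 mg/kg once daily started on day 3 and continued to the end, with n = 6 per group alongside normal and IMQ-only model groups. Back-skin mRNA was quantified by qPCR.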
For orientation: In qPCR the cycle at which signal appears reflects the starting amount.

The target in test [3] is NT-3 growth factor receptor (Homo sapiens, UniProt Q16288). In words: Inhibition of human TRKC using poly[Glu:Tyr] (4:1) as substrate in presence of [gamma33P]ATP by hotspot assay.
For test [4], the target named is Mitogen-activated protein kinase kinase kinase 14 (Mus musculus) (UniProt Q9WUL6). In words: In vivo inhibition of NIK in C57 mouse model of IMQ-induced psoriasis assessed as reduction in NF-kappaB signalling in back skin by measuring decrease in mRNA IL-10 level at 60 to 120 mg/kg, po administered starting from day 3 post IMQ-challenge and measured 2 days post-last dose of IMQ by qPCR analysis. It counts as functional, organism-based. An outline of the steps:
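IMQ psoriasis model: 5% imiquimod cream applied to C57 mouse back skin once daily for seven days; oral dosing 60 or 120 mg/kg once daily from day 3, n = 6 per group. Back-skin mRNA measured by qPCR.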

The source made the active and inactive calls. The calls are words filed in the database; no cut-off is given here.

Sequence of Mitogen-activated protein kinase kinase kinase 14 (Mus musculus) (Q9WUL6 whole entry): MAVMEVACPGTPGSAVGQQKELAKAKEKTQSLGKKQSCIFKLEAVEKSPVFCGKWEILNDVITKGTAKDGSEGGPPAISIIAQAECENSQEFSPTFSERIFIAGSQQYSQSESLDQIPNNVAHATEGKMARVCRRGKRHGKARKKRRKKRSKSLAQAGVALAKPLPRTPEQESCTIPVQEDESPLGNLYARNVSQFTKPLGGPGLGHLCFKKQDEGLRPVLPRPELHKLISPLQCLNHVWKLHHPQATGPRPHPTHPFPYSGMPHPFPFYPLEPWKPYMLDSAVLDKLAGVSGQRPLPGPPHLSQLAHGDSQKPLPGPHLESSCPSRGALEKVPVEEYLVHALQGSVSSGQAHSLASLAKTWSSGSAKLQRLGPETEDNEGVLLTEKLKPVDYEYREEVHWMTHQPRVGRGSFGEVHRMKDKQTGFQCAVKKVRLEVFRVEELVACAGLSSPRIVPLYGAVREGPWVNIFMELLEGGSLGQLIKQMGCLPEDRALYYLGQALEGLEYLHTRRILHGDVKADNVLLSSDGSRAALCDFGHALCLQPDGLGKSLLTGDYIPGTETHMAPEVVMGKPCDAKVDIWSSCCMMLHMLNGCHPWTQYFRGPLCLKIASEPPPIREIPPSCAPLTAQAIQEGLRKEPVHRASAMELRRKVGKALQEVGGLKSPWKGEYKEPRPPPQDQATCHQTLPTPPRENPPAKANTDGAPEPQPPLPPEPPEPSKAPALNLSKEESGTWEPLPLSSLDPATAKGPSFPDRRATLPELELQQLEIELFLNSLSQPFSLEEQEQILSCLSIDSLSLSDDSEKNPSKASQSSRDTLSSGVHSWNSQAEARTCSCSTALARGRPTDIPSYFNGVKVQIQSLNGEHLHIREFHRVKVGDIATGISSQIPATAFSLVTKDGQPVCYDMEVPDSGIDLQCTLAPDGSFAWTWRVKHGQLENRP
Sequence of NT-3 growth factor receptor (Q16288 whole entry): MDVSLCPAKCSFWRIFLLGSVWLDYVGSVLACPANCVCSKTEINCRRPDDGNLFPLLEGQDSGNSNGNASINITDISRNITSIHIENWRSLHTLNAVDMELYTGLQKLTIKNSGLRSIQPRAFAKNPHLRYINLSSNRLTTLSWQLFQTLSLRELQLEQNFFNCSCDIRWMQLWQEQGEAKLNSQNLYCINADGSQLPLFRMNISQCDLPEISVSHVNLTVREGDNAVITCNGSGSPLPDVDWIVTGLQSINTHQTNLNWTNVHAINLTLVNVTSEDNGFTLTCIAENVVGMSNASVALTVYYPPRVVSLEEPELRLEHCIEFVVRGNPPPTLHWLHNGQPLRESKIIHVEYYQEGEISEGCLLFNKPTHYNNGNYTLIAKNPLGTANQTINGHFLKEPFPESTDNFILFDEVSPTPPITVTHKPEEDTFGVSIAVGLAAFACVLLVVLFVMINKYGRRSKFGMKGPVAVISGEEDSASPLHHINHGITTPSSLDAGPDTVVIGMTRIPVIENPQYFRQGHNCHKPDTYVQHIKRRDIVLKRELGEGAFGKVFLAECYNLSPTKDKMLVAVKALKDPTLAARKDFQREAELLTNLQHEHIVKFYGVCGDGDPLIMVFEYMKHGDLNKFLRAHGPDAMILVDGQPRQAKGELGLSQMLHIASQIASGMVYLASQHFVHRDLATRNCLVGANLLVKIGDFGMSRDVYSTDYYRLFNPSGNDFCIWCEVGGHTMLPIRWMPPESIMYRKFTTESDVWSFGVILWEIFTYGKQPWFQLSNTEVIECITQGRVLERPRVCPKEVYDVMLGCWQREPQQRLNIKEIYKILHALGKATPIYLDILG
Sequence of Mitogen-activated protein kinase kinase kinase 14 (Q99558 whole entry, looked up): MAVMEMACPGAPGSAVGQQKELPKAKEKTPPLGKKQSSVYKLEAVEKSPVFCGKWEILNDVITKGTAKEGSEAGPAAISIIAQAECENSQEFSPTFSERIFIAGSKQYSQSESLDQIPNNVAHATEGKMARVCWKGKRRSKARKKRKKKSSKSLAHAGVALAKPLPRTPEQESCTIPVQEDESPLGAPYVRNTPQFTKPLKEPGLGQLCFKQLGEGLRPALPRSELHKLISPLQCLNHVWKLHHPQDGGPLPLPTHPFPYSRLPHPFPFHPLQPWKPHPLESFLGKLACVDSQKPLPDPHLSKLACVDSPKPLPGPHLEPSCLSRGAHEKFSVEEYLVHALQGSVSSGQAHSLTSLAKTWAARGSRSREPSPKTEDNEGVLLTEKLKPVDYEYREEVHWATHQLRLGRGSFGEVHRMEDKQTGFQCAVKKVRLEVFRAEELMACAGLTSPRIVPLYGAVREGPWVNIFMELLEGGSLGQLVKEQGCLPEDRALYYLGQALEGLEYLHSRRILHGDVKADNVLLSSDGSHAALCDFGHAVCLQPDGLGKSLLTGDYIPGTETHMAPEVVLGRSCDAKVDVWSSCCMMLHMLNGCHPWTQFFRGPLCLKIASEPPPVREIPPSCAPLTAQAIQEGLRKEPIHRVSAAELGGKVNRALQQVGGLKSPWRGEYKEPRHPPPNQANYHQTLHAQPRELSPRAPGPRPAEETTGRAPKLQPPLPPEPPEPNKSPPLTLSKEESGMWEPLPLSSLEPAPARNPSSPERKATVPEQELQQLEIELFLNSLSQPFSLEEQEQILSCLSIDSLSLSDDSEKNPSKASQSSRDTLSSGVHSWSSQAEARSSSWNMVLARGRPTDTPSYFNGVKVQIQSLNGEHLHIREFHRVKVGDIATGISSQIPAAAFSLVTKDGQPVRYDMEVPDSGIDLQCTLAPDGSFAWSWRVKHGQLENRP

As for `CC(O)(C#Cc1ccc(N2CCOCC2)c(Nc2ncnc3[nH]ccc23)c1)c1nccs1` (racemic), the inhibition entry in test [1] is “Dose-dependent effect”. In addition, the result in the test on J774 was Active. The inhibition result in test [2] and in test [4] was “Active” each time. Also, the IC50 – broadly, the concentration needed to halve the response being measured – in test [3] is 50.1 nM.
